Assay outcomes from PubChem.
Insulin prom up – MIN6 insulin promoter up-regulation; MIN6 insulin promoter-GFP reporter, high-content imaging; active compounds read high; z-score at 5 µM; 190,000 compounds, 0.3% hits;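 active means z-score above 3 at 5 µM with at least 500 cells counted in the well; inconclusive means wells under 500 cells, flagged as cytotoxic or low count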
Autophagy HCS – autophagy modulation, high-content screen. MEF GFP-LC3 puncta imaging; test concentration mostly 10 µM. calls only at 10 µM (by protocol). 190,000 compounds, 0.98% hits;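 active means percentage of spot-positive cells more than 3 SD above its plate mean, without a fluorescence outlier flag or 80% toxicity; inconclusive means no clear call, values can overlap the other calls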
Dynein transport – blocks dynein driven cargo transport along microtubules | 3617.4 mouse cells, GR-EGFP nuclear translocation imaging; test concentration mostly 20 µM; stimulated with dexamethasone, 1 µM; active compounds read low | z-score, hits read low | 220,000 compounds, 0.47% hits | AID 1381;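 active means plate z-score of nuclear minus cytoplasmic receptor signal below a set negative limit, without overly bright fluorescence or cell loss, cut at about -3.5 in these data, passing the limit was not always enough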;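 further: z-score of nuclear minus cytoplasmic ring GR-EGFP intensity difference per well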
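Also added – dexamethasone, 1.0 µM final · Buffer or medium – tet-free, stripped-serum medium · Schedule – induction 48 h, compound 1 h, agonist 30 min · Detection – formaldehyde fixation, Hoechst nuclear stain, 10x automated fluorescence imaging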
bCat nuc transl – beta-catenin nuclear translocation modulation. AID 1665. nuclear translocation activity, % at 5 µM. 190,000 compounds, 0.3% hits. HeLa beta-catenin nuclear translocation, immunofluorescence imaging;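 active means nuclear translocation activity above 50% at 5 µM, with a well cell count of 50 or more; inconclusive means wells under 50 cells across six images, flagged as toxic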;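 further: per-cell ratio of nuclear to cytoplasmic median beta-catenin stain intensity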
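Technique: fluorescence imaging of beta-catenin antibody stain plus DAPI / Material: human HeLa cell line / Incubation: compound treatment 24 h, 37°C, 5% CO2 / Read-out basis: % activation of per-cell nuclear versus cytoplasmic median beta-catenin signal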
MT stabilizer – microtubule stabilization, imaging screen | HeLa tubulin immunostaining HCS, 24 h; share of cells brighter than vehicle mean+2SD | % tubulin-high responders, % at 10 µM | 200,000 compounds, 0.83% hits;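 active means plate Z-score above 3 for both tubulin-high and condensed-nucleus cell shares, with cell loss under 80%, at 10 µM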;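 further: anti alpha tubulin signal scored within the nucleus-defined area of each cell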
Dynein confirm – dynein cargo transport inhibition, confirmation; shares compounds with Dynein transport; 3617.4 GR-EGFP nuclear translocation imaging, dexamethasone-induced; calls only at 20 µM; 1,000 compounds, 69% hits;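 active means inhibition of receptor movement into the nucleus at or above a set limit in both runs, with normal cell brightness and cell count; inconclusive means limit reached in only one run, brightness and count normal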;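 further: dexamethasone at 1 µM final in well for 30 min; nuclear minus cytoplasmic GR-EGFP mean intensity difference in channel 2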
A number is an active result; - = inactive; ? = inconclusive; . = not tested or not shown; + = active, no number. Most compounds without a hit are left out; they make up all but 2.3% or so of the library.

SMILES | Insulin prom up | Autophagy HCS | Dynein transport | bCat nuc transl | MT stabilizer | Dynein confirm
N#C/C(=C\c1ccccc1)C(=O)N(c1ccccn1)C1CCCCC1 | - | - | -3.9 | - | - | -
NC1=NC2(CCCCC2)N=C(Nc2ccc(F)cc2F)N1 | - | - | - | - | - | .
N#CC1=C(N)OC2=C(CC/C2=C\c2ccccc2)C1c1ccccc1 (centres undefined) | - | - | - | - | - | +
COC(=O)c1ccc2nc(C)cc(Nc3ccccc3C)c2c1 | - | - | - | - | - | .
CCOC(=O)c1c(C)[nH]c(C)c1C(=O)COc1ncnc2cc([N+](=O)[O-])ccc12 | - | - | - | - | - | .
COc1ccc(OC)c(C2C(C#N)=C(N)Oc3cc(N)ccc32)c1 (centres undefined) | - | - | - | - | - | .
CC[n+]1c(/C=C/C=C/N(C(C)=O)c2ccccc2)sc2ccccc21 | ? | + | -3.9 | . | - | +
Cc1cc(C)c2c(=O)n(CC(=O)N3CCC(N4CCCCC4)CC3)sc2n1 | - | - | -4.2 | - | - | -
CCN(CC)c1ccc(/C=C/c2cc(-c3ccccc3)c3ccccc3n2)cc1 | 15 | . | - | . | . | -
CC(=O)c1cccc(Nc2cc(C)nc3ccc(C)cc23)c1 | - | . | - | - | . | .
COc1ccccc1C1Nc2cccc3cccc(c23)N1 | - | - | -4.7 | - | - | -
Cc1ccccc1CS(=O)(=O)c1nnc([C@H](CC(C)C)NC(=O)OC(C)(C)C)o1 | - | - | -3.7 | - | - | +
O=[N+]([O-])c1ccc(-n2nnnc2-c2ccccc2)c([N+](=O)[O-])c1 | - | - | -6.6 | - | - | +
CC(=O)Nc1ccc(/C=C(\C#N)C(=O)NCc2ccccc2)cc1 | - | - | - | . | - | .
Cc1cc(C)n2c(SCC(=O)N(CC(C)C)c3c(N)n(CC(C)C)c(=O)[nH]c3=O)nnc2n1 | - | - | - | - | - | .
O=C(/C=C/c1cccc([N+](=O)[O-])c1)NC(=S)Nc1ccccc1C(=O)O | - | - | -3.5 | - | - | +
Cc1ccc(C(=O)NC2CCc3ccccc3C2=O)cc1 (centres undefined) | - | - | - | - | - | .
CC(=O)N1CCc2cc(S(=O)(=O)N3CCOCC3)ccc21 | - | - | - | . | - | .
CCN(CC)c1ccc(/C=N/NC(=O)C(O)(c2ccccc2)c2ccccc2)o1 | - | - | -4.9 | - | - | -
CC(C)N(CC(=O)Nc1ccc(Cl)cc1C(F)(F)F)C(=O)CCl | - | - | -7.1 | . | - | +
CC1=C(CO)C(=O)OC([C@@H](C)C2CC[C@H]3C4C[C@H]5O[C@]56[C@@H](O)C=CC(=O)[C@]6(C)C4CC[C@]23C)C1 (some centres undefined) | - | . | -3.8 | - | . | ?
COc1cccc(-n2nc(C#N)c(Cl)cc2=O)c1 | - | + | -6.2 | - | - | +
O=C(COc1ccccc1C(=O)NCc1ccncc1)Nc1ccc(Br)cc1 | - | - | - | - | - | .
O=c1cc(-c2c(F)c(F)c(F)c(F)c2F)oc2c(F)c(F)c(F)c(F)c12 | - | - | -8.2 | - | - | +
CCc1ccc(OCC(=O)Nc2ccc(-c3nc4ccccc4o3)c(O)c2)cc1 | - | - | - | - | - | .
SMILES | Insulin prom up | Autophagy HCS | Dynein transport | bCat nuc transl | MT stabilizer | Dynein confirm
OCCNNC(=S)NC1CC2C=CC1C2 (centres undefined) | - | . | - | - | . | .
N#C/C(=C/c1ccc(N2CCCCC2)o1)C(=O)Nc1ccc2ccccc2c1 | . | . | -4 | - | - | +
C=CCC1(Cl)C(=O)C(Cl)=C(N2CCOCC2)C1(OC)OC (centres undefined) | - | . | - | - | . | .
O=C(NCc1ccccc1)C1=C[C@H](C2CC2)C[C@H](OCCCCO)O1 | . | - | - | - | - | .
CN=c1scc(-c2cccs2)n1/N=C/c1ccc(O)c(O)c1O | - | - | -3.6 | - | - | ?
CCOc1ccc(S(=O)(=O)NCc2ccc(C)cc2)c2cccnc12 | - | - | - | - | - | .
COc1ccc(NC(=O)/C(Cl)=C(/Cl)S(=O)Cc2ccccc2)cn1 (centres undefined) | - | - | -5.4 | - | - | +
COc1ccc(C(=O)Oc2cc(/C=N/NS(=O)(=O)c3ccccc3)ccc2OC)cc1 | - | - | - | - | - | .
C=CS(=O)(=O)c1ccc(Oc2ccc(S(=O)(=O)C=C)cc2)cc1 | - | - | -4 | - | - | +
CCN(CC)CC(=O)N1c2ccccc2Oc2c(c(=O)n(C)c(=O)n2C)C1c1cccc([N+](=O)[O-])c1 (centres undefined) | - | . | - | - | . | .
CC(C)NC(=S)N/N=C/c1ccc2c(c1)OCCO2 | - | - | - | - | - | .
O=C(CN1CCN(S(=O)(=O)c2ccccc2[N+](=O)[O-])CC1)NC(=O)NCc1ccco1 | - | - | -3.6 | - | - | -
O=S(=O)(CCN1CCSCC1)c1ccccc1 | - | . | - | - | . | .
CCc1nn(-c2ccccc2)c(=S)c2ccccc12 | - | - | - | - | - | .
CCOC(=O)C1CCCN(C(=O)Cn2sc3nc(C)cc(C)c3c2=O)C1 (centres undefined) | - | - | -4.1 | - | - | ?
O=C(C1CCN(Cc2ccc(F)cc2)CC1)N1CCN(C/C=C/c2ccccc2)CC1 | - | - | - | - | - | .
CCOc1ccccc1NC(=O)CSc1ccc([N+](=O)[O-])cc1 | - | - | - | - | - | .
O=C(Nc1ccc(Nc2ccncc2)cc1)c1ccc(Nc2ccnc3ccc([N+](=O)[O-])cc23)cc1[N+](=O)[O-] | - | . | - | - | . | .
Fc1cccc(-c2nnn3c2nc(Cl)c2ccccc23)c1 | - | - | - | - | - | .
Cc1ccc(NC(=O)c2cc(N3C(=O)C=CC3=O)ccc2N2CCOCC2)cc1 | - | - | -4.9 | - | - | +
N=c1n(CCN2CCCCC2)c2ccccc2n1CC(=O)c1ccc(Cl)c(Cl)c1 | - | . | -3.6 | - | . | -
COc1ccc(-n2ncc(Cl)c(Cl)c2=O)cc1 | - | - | -6.8 | - | - | +
CC(C)N(C(=S)Nc1cccc(S(=O)(=O)N(C)C)c1)c1ccccc1 | - | . | - | - | . | .
O=C1C=CC2C(c3ccc4c(c3)OCO4)CC1N2Cc1ccccc1 (centres undefined) | - | - | -3.8 | - | - | +
O=C1CSC(=S)N1Cc1cccnc1 | - | - | -4.6 | - | - | -
SMILES | Insulin prom up | Autophagy HCS | Dynein transport | bCat nuc transl | MT stabilizer | Dynein confirm
COC(=O)NC(=C(Cl)Cl)S(=O)(=O)c1ccccc1 | - | - | -5.8 | - | - | +
O=C(CSc1nc(O)cc(=O)n1-c1ccccc1)Nc1nc2ccccc2s1 | - | . | - | - | . | .
CN1C(=O)/C(=C/c2ccccc2Cl)Sc2ccc(C(=O)NCc3cccnc3)cc21 | - | - | - | . | - | .
N#C/C(=C/c1ccc(N2CCCCCC2)o1)c1ccc(F)cc1 | . | + | - | . | - | -
COc1cccc(C2=CC(c3cccc(OC)c3OC(F)F)n3nnnc3N2)c1 (centres undefined) | - | - | - | - | - | .
O=C(CSc1nc(-c2ccco2)cc(C(F)(F)F)n1)NC1CCCC1 | - | - | - | . | - | .
Cc1cc(C(=O)CCl)c(C)n1-c1cccc(S(=O)(=O)N2CCOCC2)c1 | - | - | -5.3 | - | - | +
O=C(/C=C/c1ccc(F)cc1)c1cc(Br)ccc1O | - | . | -3.8 | - | . | +
